Each block holds one compound with its values, some of them ahead of it.
How the values were obtained:
[1] = Atropoisomer stability in solution; assay type: physicochemical
[2] = target: T1, MCL-1 (Homo sapiens, UniProt Q07820); test: FP; assay type: binding; details: FP MCL-1 Ki
[3] = system: NCI-H929 cells; test: MTT cell viability assay of NCI H929 cell line; assay type: cell-based; details: for loss of cellular activity: compared to 13
[4] = target: T1, MCL-1; test: QA; assay type: binding; details: for Ki: QA MCL-1 Ki
[5] = system: cleaved PARP; test: In vivo PD: increase of cleaved PARP in AMO1 xenografted mice; details: for PARP activation (fold): AMO1 xenografted mice, 16 h after i.v. bolus treatment at 12.5 mg/kg
How it was run: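 Female CB-17 SCID mice (6–7 weeks) were implanted s.c. with 5 × 10⁶ AMO-1 cells in 50:50 medium:Matrigel. At ~200 mm³ tumor volume they were randomized, n = 3 per group. Test compound in 20% HPbCD/25 mM HCl was given as a single 12.5 mg/kg i.v. bolus. Cleaved PARP increase was measured in tumors 16 h later.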

[6] = indole analogue versus preceding benzofurane/benzothiophene analogues

T1 sequence (Q07820 whole entry): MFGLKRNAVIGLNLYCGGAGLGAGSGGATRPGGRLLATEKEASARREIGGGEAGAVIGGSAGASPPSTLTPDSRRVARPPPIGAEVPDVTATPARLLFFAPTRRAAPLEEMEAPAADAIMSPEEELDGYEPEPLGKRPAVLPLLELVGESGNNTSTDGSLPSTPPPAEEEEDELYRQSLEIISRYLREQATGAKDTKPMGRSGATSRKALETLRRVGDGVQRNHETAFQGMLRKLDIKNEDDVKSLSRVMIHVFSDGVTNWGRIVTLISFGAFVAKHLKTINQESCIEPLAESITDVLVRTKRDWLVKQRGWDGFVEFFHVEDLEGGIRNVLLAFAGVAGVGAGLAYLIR

- atropoisomer stability [1]: stable under the testing conditions
- Ki [2]: 8700 nM
Compound: CCc1c(-c2cccc(Cl)c2C)c2c(N[C@H](Cc3ccccc3)C(=O)O)ncnc2n1C (single isomer, unassigned) [Compound 2b, N-[(5Sa)-5-(3-Chloro-2-methylphenyl)-6-ethyl-7-methyl-7H-pyrrolo[2,3-d]pyrimidin-4-yl]-D-phenylalanine]

Compound: Cc1c(Cl)cccc1-c1c2n(c3ncnc(N[C@H](Cc4ccccc4)C(=O)O)c13)CCC2 [Compound 11, N-[5-(3-Chloro-2-methylphenyl)-7,8-dihydro-6H-pyrimido[5,4-b]pyrrolizin-4-yl]-D-phenylalanine]
- atropoisomer stability [1]: facile interconversion of the atropoisomers in solution

- Ki [2]: 820 nM
Compound: COc1ccccc1C[C@@H](Oc1cccc2oc(-c3ccc(F)cc3)c(-c3ccc(OCCN4CCN(C)CC4)c(Cl)c3C)c12)C(=O)O [Compound 14, (2R)-2-{[(3Sa)-3-{3-Chloro-2-methyl-4-[2-(4-methylpiperazin-1-yl)ethoxy]phenyl}-2-(4-fluorophenyl)-1-benzofuran-4-yl]oxy}-3-(2-methoxyphenyl)propanoic Acid]
- loss of cellular activity [3]: more than 10 fold

- Ki [2]: 47 nM
Compound: COc1ccccc1C[C@@H](Oc1cccc2cc(-c3ccc(F)cc3)n(-c3ccc(OCCN4CCN(C)CC4)c(Cl)c3C)c12)C(=O)O [Compound 15, (2R)-2-{[(1Ra)-1-{3-Chloro-2-methyl-4-[2-(4-methylpiperazin-1-yl)ethoxy]phenyl}-2-(4-fluorophenyl)-1H-indol-7-yl]oxy}-3-(2-methoxyphenyl)propanoic Acid]
- loss of cellular activity [3]: more than 10 fold

- Ki [4]: 0.303 nM
Compound: COc1ccccc1-c1nccc(COc2ccccc2C[C@@H](Nc2ncnc3sc(-c4ccc(F)cc4)c(-c4ccc(OCCN5CCN(C)CC5)c(Cl)c4C)c23)C(=O)O)n1 [Compound 16b, N-[(5Sa)-5-{3-Chloro-2-methyl-4-[2-(4-methylpiperazin-1-yl)ethoxy]phenyl}-6-(4-fluorophenyl)thieno[2,3-d]pyrimidin-4-yl]-2-{[2-(2-methoxyphenyl)pyrimidin-4-yl]methoxy}-D-phenylalanine]

- Ki [4]: 0.1 nM
Compound: COc1ccccc1-c1nccc(COc2ccccc2C[C@@H](Oc2ccnc3sc(-c4ccc(F)cc4)c(-c4ccc(OCCN5CCN(C)CC5)c(Cl)c4C)c23)C(=O)O)n1 [Compound 17, (2R)-2-{[(3Sa)-3-{3-Chloro-2-methyl-4-[2-(4-methylpiperazin-1-yl)ethoxy]phenyl}-2-(4-fluorophenyl)thieno[2,3-b]pyridin-4-yl]oxy}-3-(2-{[2-(2-methoxyphenyl)pyrimidin-4-yl]methoxy}phenyl)propanoic Acid]
- PARP activation (fold) [5]: 12 fold

- Ki [4]: 0.1 nM
Compound: COc1ccccc1-c1nccc(COc2ccccc2C[C@@H](Nc2ccnc3sc(-c4ccc(F)cc4)c(-c4ccc(OCCN5CCN(C)CC5)c(Cl)c4C)c23)C(=O)O)n1 [Compound 18, N-[3-{3-Chloro-2-methyl-4-[2-(4-methylpiperazin-1-yl)ethoxy]phenyl}-2-(4-fluorophenyl)thieno[2,3-b]pyridin-4-yl]-2-{[2-(2-methoxyphenyl)pyrimidin-4-yl]methoxy}-D-phenylalanine]

- Ki [4]: 1.2 nM
- drop in affinity ([4]; compared to 16b): 2–4 fold
Compound: COc1ccccc1-c1nccc(COc2ccccc2C[C@@H](Nc2nccc3sc(-c4ccc(F)cc4)c(-c4ccc(OCCN5CCN(C)CC5)c(Cl)c4C)c23)C(=O)O)n1 [Compound 19, N-[3-{3-Chloro-2-methyl-4-[2-(4-methylpiperazin-1-yl)ethoxy]phenyl}-2-(4-fluorophenyl)thieno[3,2-c]pyridin-4-yl]-2-{[2-(2-methoxyphenyl)pyrimidin-4-yl]methoxy}-D-phenylalanine]
- drop in cellular activity ([3]; compared to 16b): 2–4 fold

- Ki [4]: 1.8 nM
Compound: COc1ccccc1-c1nccc(COc2ccccc2C[C@@H](Oc2cccc3sc(-c4ccc(F)cc4)c(-c4ccc(OCCN5CCN(C)CC5)c(Cl)c4C)c23)C(=O)O)n1 [Compound 20, (2R)-2-{[(3Sa)-3-{3-Chloro-2-methyl-4-[2-(4-methylpiperazin-1-yl)ethoxy]phenyl}-2-(4-fluorophenyl)-1-benzothiophen-4-yl]oxy}-3-(2-{[2-(2-methoxyphenyl)pyrimidin-4-yl]methoxy}phenyl)propanoic Acid]
- PARP activation (fold) [5]: 156 fold

- Ki [4]: 1.3 nM
Compound: COc1ccccc1-c1nccc(COc2ccccc2C[C@@H](Oc2cccc3oc(-c4ccc(F)cc4)c(-c4ccc(OCCN5CCN(C)CC5)c(Cl)c4C)c23)C(=O)O)n1 [Compound 21, (2R)-2-{[(3Sa)-3-{3-Chloro-2-methyl-4-[2-(4-methylpiperazin-1-yl)ethoxy]phenyl}-2-(4-fluorophenyl)-1-benzofuran-4-yl]oxy}-3-(2-{[2-(2-methoxyphenyl)pyrimidin-4-yl]methoxy}phenyl)propanoic Acid]

- Ki [4]: 2.3 nM
- drop of on-target affinity [4, 6]: ca. 2 fold
Compound: COc1ccccc1-c1nccc(COc2ccccc2C[C@@H](Oc2cccc3c2c(-c2ccc(OCCN4CCN(C)CC4)c(Cl)c2C)c(-c2ccc(F)cc2)n3C)C(=O)O)n1 [Compound 22, (2R)-2-{[(3Sa)-3-{3-Chloro-2-methyl-4-[2-(4-methylpiperazin-1-yl)ethoxy]phenyl}-2-(4-fluorophenyl)-1-methyl-1H-indol-4-yl]oxy}-3-(2-{[2-(2-methoxyphenyl)pyrimidin-4-yl]methoxy}phenyl)propanoic Acid]
- drop of cellular activity [3, 6]: ca. 2 fold

- Ki [4]: 0.64 nM
- fold less active ([4]; compared to 16a, affinity and activity): about 20 fold
- atropoisomer stability [1]: rapid isomerization
Compound: COc1ccccc1-c1nccc(COc2ccccc2C[C@@H](Oc2ncnc3c2c(-c2ccc(OCCN4CCN(C)CC4)c(Cl)c2C)c(-c2ccc(F)cc2)n3C)C(=O)O)n1 [Compound 23, (2R)-2-[(5Sa)-5-[3-Chloro-2-methyl-4-[2-(4-methylpiperazin-1-yl)ethoxy]phenyl]-6-(4-fluorophenyl)-7-methyl-pyrrolo[2,3-d]pyrimidin-4-yl]oxy-3-[2-[[2-(2-methoxyphenyl)pyrimidin-4-yl]methoxy]phenyl]propanoic Acid]
- PARP activation (fold) [5]: 5 fold

- Ki [4]: 0.61 nM
- atropoisomer stability [1]: stable in solution
Compound: COc1ccccc1-c1nccc(COc2ccccc2C[C@@H](Nc2ncnc3oc(-c4ccc(F)cc4)c(-c4ccc(OCCN5CCN(C)CC5)c(Cl)c4C)c23)C(=O)O)n1 [Compound 25, N-[(5Sa)-5-{3-Chloro-2-methyl-4-[2-(4-methylpiperazin-1-yl)ethoxy]phenyl}-6-(4-fluorophenyl)furo[2,3-d]pyrimidin-4-yl]-2-{[2-(2-methoxyphenyl)pyrimidin-4-yl]methoxy}-D-phenylalanine]
- PARP activation (fold) [5]: 60 fold
- PARP activation, fold less ([5]; than for the hydroxy acid analogue): about 2 fold

- Ki [4]: 8.2 nM
- drop in affinity ([4]; compared to 16a): 200 fold
Compound: COc1ccccc1-c1nccc(COc2ccccc2C[C@@H](Oc2nccc3nc(-c4ccc(F)cc4)c(-c4ccc(OCCN5CCN(C)CC5)c(Cl)c4C)n23)C(=O)O)n1 [Compound 26, (2R)-2-{[(3Ra)-3-{3-Chloro-2-methyl-4-[2-(4-methylpiperazin-1-yl)ethoxy]phenyl}-2-(4-fluorophenyl)imidazo[1,2-c]pyrimidin-5-yl]oxy}-3-(2-{[2-(2-methoxyphenyl)pyrimidin-4-yl]methoxy}phenyl)propanoic Acid]
- drop in cellular activity ([3]; compared to 16a): 200 fold
